Experimental data published in article PMC2771698 (Journal of medicinal chemistry, 2009).
Several values for one entry are separate records, joined by “and”; a condition that tells them apart may be missing. Equal entries are not always repeated. Where two headings read alike, the source gives them in different places. Each block holds one compound with its values, some of them ahead of it.

Experiments:
[1] = cited from earlier work
[2] = tested on: T. cruzi amastigotes; test: T. cruzi; format: cell-based, Trypanosoma cruzi; settings: read-out: EC50 T. cruzi
In short: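 β-galactosidase-expressing Tulahuen strain grown as intracellular amastigotes in murine 3T3 fibroblasts, 96-well format, colorimetric read-out. Test compounds HPLC-purified to a single peak, with ≥95% estimated purity by 1H NMR. Each tested in triplicate to derive EC50.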

[3] = Single oral dose pharmacokinetics in BALB/c mice; format: in vivo; settings: single dose 50 mg/kg oral gavage; for AUC 0_5hr, Mouse 1, 2, 3 / Tmax, Mouse 1, 2, 3 / Cmax, Mouse 1, 2, 3: Balb/c mice, individual mice, 50 mg/kg; for Cmax, Mouse 1, 2, 3: plasma
[4] = tested on: T. cruzi trypomastigotes (Tulahuen strain); test: Efficacy in mice infected with T. cruzi; format: in vivo; settings: days 7–27 post-infection
In short: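 Female BALB/c mice (7–8 weeks) infected subcutaneously with 1×10^4 Tulahuen trypomastigotes; treatment began day 7 post-infection. Groups of 6 dosed by oral gavage twice daily for 21 days, 100 µL per dose in 20% (w/v) hydroxypropyl β-cyclodextrin; vehicle-only group included. Parasitemia counted in 5 µL tail blood under coverslip, 50 high-power fields, through day 97. Pre-morbid mice euthanized; survivors sacrificed day 100.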

[5] = tested on: T. cruzi; test: PCR detection of T. cruzi parasitemia in blood of treated mice at day 100; format: in vivo; settings: for PCR parasite detection after 100 days post infection: days 7–27 post-infection, groups of 6
[6] = mice and rats; cited from earlier work
[7] = 50 mg/kg oral gavage twice per day
[8] = 20 mg/kg oral gavage twice per day

SMILES: c1ccc(-c2ccc(Cn3cncc3CNc3ccc(-c4cncs4)c(-c4ccccc4)c3)cc2)cc1 [Compound 27a]
pharmacokinetic profile in mice [1]: good pharmacokinetic profile

SMILES: c1ccc(-c2ccc(Cn3cncc3CNc3ccc(-c4nc5ccccc5s4)c(-c4ccccc4)c3)cc2)cc1 [Compound 27d]
pharmacokinetic profile in mice [1]: good pharmacokinetic profile

SMILES: CC(C)c1ccc(Cn2cncc2CNc2ccc(-c3nc4ccccc4s3)c(-c3ccccc3)c2)cc1 [Compound 32a]
EC50 ([2]; Table 3, general structure III): 860 nM

SMILES: CCc1ccc(Cn2cncc2CNc2ccc(-c3nc4ccccc4s3)c(-c3ccccc3)c2)cc1 [Compound 32b]
EC50 ([2]; Table 3, general structure III): 190 nM

SMILES: Fc1ccc(Cn2cncc2CNc2ccc(-c3nc4ccccc4s3)c(-c3ccccc3)c2)c(F)c1 [Compound 32d]
EC50 ([2]; Table 3, general structure III): 630 nM

SMILES: Cc1ccccc1-c1ccc(Cn2cncc2CNc2ccc(-c3nc4ccccc4s3)c(-c3ccccc3)c2)cc1 [Compound 32f]
EC50 ([2]; Table 3, general structure III): 180 nM

SMILES: Cc1ccccc1-c1cc(NCc2cncn2Cc2ccc(-c3ccccc3)cc2)ccc1-c1nc2ccccc2s1 [Compound 32g]
EC50 ([2]; Table 3, general structure III): 42 nM

SMILES: Cc1cccc(-c2cc(NCc3cncn3Cc3ccc(-c4ccccc4)cc3)ccc2-c2nc3ccccc3s2)c1C [Compound 32h]
EC50 ([2]; Table 3, general structure III): 101 nM

SMILES: c1ccc(Cn2cncc2CNc2cccc(-c3ccccc3)c2)cc1 [Compound 35e]
EC50 ([2]; Table 4, general structure IV): 400 nM

SMILES: Cc1ccccc1-c1cccc(NCc2cncn2Cc2ccccc2)c1 [Compound 35g]
EC50 ([2]; Table 4, general structure IV): 310 nM

SMILES: Cc1cccc(-c2cccc(NCc3cncn3Cc3ccccc3)c2)c1C [Compound 35i]
EC50 ([2]; Table 4, general structure IV): 300 nM

SMILES: c1ccc(Cn2cncc2CNc2cccc(-c3cccnc3)c2)cc1 [Compound 35j]
EC50 ([2]; Table 4, general structure IV): 760 nM

SMILES: Nc1cc(-c2ccccc2)ccc1Cn1cncc1CNc1ccc(Cl)c(-c2ccccc2)c1 [Compound 44a, (6-Chloro-biphenyl-3-yl)-[3-(3-amino-biphenyl-4-ylmethyl)-3H-imidazol-4-ylmethyl]-amine]
EC50 ([2]; Table 5, general structure V): 1.5 nM and 2.1 nM
AUC 0_5hr, Mouse 1, 2, 3 [3]: 6700 ng·h/mL and 5600 ng·h/mL
Tmax, Mouse 1, 2, 3 [3]: 1.0 h
Cmax, Mouse 1, 2, 3 [3]: 1900 ng/mL
suppression of parasitemia in blood (microscopy) [4, 7]: dramatically suppressed
PCR parasite detection after 100 days post infection [5, 7]: 6 of 6 mice

SMILES: N#Cc1ccc(NCc2cncn2Cc2ccc(-c3ccccc3)cc2N)cc1-c1ccccc1 [Compound 44b]
EC50 ([2]; Table 5, general structure V): 2.6 nM

AUC 0_5hr, Mouse 1, 2, 3 [3]: 32400 ng·h/mL and 29000 ng·h/mL
Tmax, Mouse 1, 2, 3 [3]: 2.0 h
Cmax, Mouse 1, 2, 3 [3]: 8600 ng/mL
drug loss from plasma out to 5 hr ([3]; mice): significant drug loss was not observed
SMILES: Nc1cc(-c2ccccc2)ccc1Cn1cncc1CNc1ccc(-c2nc3ccccc3s2)c(-c2ccccc2)c1 [Compound 44d]
suppression of parasitemia in blood (microscopy) [4, 8]: dramatically suppressed
suppression of parasitemia in blood (microscopy) [4, 7]: most suppression
PCR parasite detection after 100 days post infection [5, 8]: 5 of 6 mice
PCR parasite detection after 100 days post infection [5, 7]: 2 of 6 mice
mice with parasitemia suppressed below PCR detectability ([5]; 50 mg/kg twice per day, day 100): 4 of 6

SMILES: Nc1cc(-c2ccccc2)ccc1Cn1cncc1CNc1ccc(-c2cncs2)c(-c2ccccc2)c1 [Compound 44e]
EC50 ([2]; Table 5, general structure V): 13 nM

SMILES: CC[C@@H]([C@H](C)O)n1ncn(-c2ccc(N3CCN(c4ccc(OC[C@@H]5CO[C@@](Cn6cncn6)(c6ccc(F)cc6F)C5)cc4)CC3)cc2)c1=O [Posaconazole, posaconazole, reference compound]
suppression of parasitemia in blood (microscopy) [4, 8]: most suppression
terminal phase half-life [6]: 7 to 9 h
PCR parasite detection after 100 days post infection [5, 8]: 0 of 6 mice
